Shown are actives, neighbours in structure and some others; about 7.2% of the full set was active somewhere.
Ecoli WT expand = growth inhibitors of wild-type E. coli, primary screen, strain BW25113, expanded library, OD600. OD600 absorbance. growth inhibition, % at 100 µM. 98,000 compounds, 0.15% hits. AID 710, 2007;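 active means growth inhibition above about 50% at one test dose, limit read from the data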;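 further: growth measured after 20 h incubation at 37 °C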
PLAP act = PLAP enzyme activators, biochemical, luminescence, HTS; Alkaline phosphatase, placental type (Homo sapiens), P05187; purified PLAP enzyme, luminescent substrate read-out; stronger effect = higher value; activation fold at 20 µM; 96,000 compounds, 1.2% hits; AID 696, 2007; in the data active means activation fold above about 2
Target sequence (P05187 whole entry, looked up): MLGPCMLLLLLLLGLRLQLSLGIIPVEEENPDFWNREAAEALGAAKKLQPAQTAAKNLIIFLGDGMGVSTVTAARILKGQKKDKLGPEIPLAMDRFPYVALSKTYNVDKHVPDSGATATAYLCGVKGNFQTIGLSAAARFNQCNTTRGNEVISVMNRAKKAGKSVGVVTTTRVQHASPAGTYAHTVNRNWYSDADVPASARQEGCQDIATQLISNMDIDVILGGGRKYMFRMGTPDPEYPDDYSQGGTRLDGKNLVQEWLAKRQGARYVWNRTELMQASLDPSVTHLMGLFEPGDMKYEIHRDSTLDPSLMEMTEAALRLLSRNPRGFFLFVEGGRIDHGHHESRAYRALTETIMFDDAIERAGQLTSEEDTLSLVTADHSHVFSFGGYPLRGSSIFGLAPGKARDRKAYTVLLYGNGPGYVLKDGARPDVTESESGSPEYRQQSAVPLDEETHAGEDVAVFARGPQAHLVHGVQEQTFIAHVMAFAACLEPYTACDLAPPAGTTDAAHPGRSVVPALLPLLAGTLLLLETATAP
Ecoli tolC = growth inhibitors of E. coli tolC mutant, primary screen, strain BW25113 ΔtolC::kan, 384-well | OD615 | growth inhibition, % at 10 µM (by protocol) | 65,000 compounds, 2.2% hits | AID 573, 2007;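 active means growth inhibition at or above a cutoff equal to the mean over every tested compound plus 3 SD, cut at about 60% in these data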;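 further: growth measured after 20 h incubation at 37 °C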
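System: E. coli ΔtolC::kan strain BW25113; Buffer or medium: LB broth supplemented with 50 µg/mL kanamycin; Compound: 10 µM final, single dose; Incubation: bacterial growth with compound for 20 h at 37 °C; Signal: A615 absorbance measurement; Evaluation: growth inhibition in percent.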
PostGolgi ctrl = growth inhibition of yeast control strain, primary screen, counter-screen for post-Golgi transport modulator project | 98,000 compounds, 5% hits | inhibition, % at 10 µM | efflux-deficient yeast background strain, growth absorbance A615, 16 h
PostGolgi yeast = phenotypic screen on post-Golgi transport, primary screen. post-Golgi transport phenotypic cell assay. 98,000 compounds, 0.9% hits. inhibition, % at 10 µM. AID 739, 2007;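 further: yeast cells grown in 1536-well plates; yeast grown about 18 h at 30C before absorbance read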
An asterisk follows results filed as active; . = not tested or not shown. Unless noted, no stated cut-off is given here; in the data, active means inhibition above about 30%; inactive means the rest.

SMILES	Ecoli WT expand	PLAP act	Ecoli tolC	PostGolgi ctrl	PostGolgi yeast
COc1ccc(N2CCN(C(=O)CCCn3c(=S)[nH]c4cc5c(cc4c3=O)OCO5)CC2)cc1	-8	0.9	-7	0	0
NNc1nc(-c2ccccc2)cc(-c2ccccc2O)n1	-9	1.3	.	12	-2
COc1cccc2c1N1C(=O)c3c(C(=O)O)cccc3C1CC2(C)C (centres undefined)	5	1	17	5	-4
O=C1c2ccccc2NC(c2ccc(Cl)cc2Cl)N1O (centres undefined)	58*	1	13	11	3
CC1=Nc2ccccc2/C1=C/c1sc(=O)n(CC(=O)N2CCCC2)c1O	-1	1	.	-4	-7
C=CCNc1nc(N(c2ccccc2)c2ccccc2)nc(-n2ccnc2)n1	-4	0.9	6	35*	-1
O=S(=O)(NC1CCc2ccccc21)c1ccc(S(=O)(=O)N2CCCC2)cc1 (centres undefined)	-6	1.1	8	18	7
COc1cc(S(=O)(=O)NCCN2CCOCC2)c(OC)cc1Cl	7	1.3	-2	32*	-3
CS(=O)(=O)c1nc(-c2cccs2)cc(C(F)(F)F)n1	12	0.9	11	55*	8
CC(=O)Nc1nc(SCCCc2ccccc2)n[nH]1	4	2.4*	2	9	-4
Cc1oc2c(c1C(=O)c1ccccc1)C(=O)C(=O)c1ccccc1-2	5	0.9	.	43*	27
c1ccc(CCNc2ncnc3scc(C4COc5ccccc5O4)c23)cc1 (centres undefined)	-18	1.6	.	43*	2
COc1ccccc1OCC(=O)Nc1ccc(S(=O)(=O)Nc2nc(C)cc(C)n2)cc1	-2	1.3	5	4	7
O=C(CSc1nc2c(sc3ccccc32)c(=O)n1Cc1ccco1)NCC1CCCO1 (centres undefined)	-11	1.1	1	32*	6
c1ccc(-c2oc3ncnc(NCCN4CCOCC4)c3c2-c2ccccc2)cc1	-6	1.5	65*	92*	15
COc1ccc(CN2CC(C(=O)NCCCN3CCOCC3)CC2=O)cc1 (centres undefined)	5	1.1	-26	35*	-5
COc1ccccc1N1CCN(C(=O)c2cc(-c3cccs3)on2)CC1	0	.	48	50*	11
Nc1nc(SCC(=O)NCC2CCCO2)n[nH]1 (centres undefined)	-1	0.9	-10	3	-2
CCCn1c(SCc2ccc(Cl)cc2)nc2c1c(=O)[nH]c(=O)n2C	-10	1.1	25	60*	19
COC(=O)c1ccccc1NC(=O)C1CCN(C(=O)c2cc(OC)c(OC)c(OC)c2)CC1	-18	1.6	5	8	11
CCc1cc2c(N3CCN(c4ccccc4)CC3)ncnc2s1	-9	0.9	93*	48*	-2
O=S(Cc1cc(Oc2ccccc2)nc(-c2ccccc2)n1)c1ccccc1 (centres undefined)	-19	1.3	.	35*	4
Cc1c(C(=O)N2CCCCC2)oc2ccc(S(=O)(=O)N3CC(C)CC(C)C3)cc12 (centres undefined)	2	1.1	91*	15	-4
O=c1[nH]c(SCc2cccc(Cl)c2)nc2c1CCCC2	0	0.9	2	34*	0
CCOC(=O)C1CCN(CC(=O)Nc2c(C(=O)OC)[nH]c3ccc(Cl)cc23)CC1	-11	0.9	7	10	3
SMILES	Ecoli WT expand	PLAP act	Ecoli tolC	PostGolgi ctrl	PostGolgi yeast
Cn1c(CSc2nc3ccc(Br)cc3[nH]2)nc2ccccc21	-4	1.2	34	26	-4
CC1CCCCN1c1cc(C#N)c(C#N)cc1[N+](=O)[O-] (centres undefined)	3	0.9	.	43*	-1
CCn1c(=O)c2c(n3cnnc13)-c1ccccc1CC21CCCCC1	1	0.9	13	56*	28
COc1cccc(OC)c1C(=O)NNC(=O)c1cccc(COc2ccc3c(c2)CCC3)c1	-6	2*	.	18	-4
COc1cc(-c2c(C#N)c(N)nc3c2c(C)nn3-c2ccc(C)c(C)c2)cc(OC)c1OC	-19	1.8	41	20	16
CCOC(=O)Nc1ccc2c(c1)N(C(=O)N(CC)CC)c1ccccc1CC2	.	.	37	.	.
Cc1ccc(C)c(S(=O)(=O)C(C#N)c2nc3ccccc3nc2N2CCCC2)c1 (centres undefined)	-6	1.2	36	6	-5
CN(Cc1ccccc1)C(=O)Cn1c(=O)oc2cc(S(=O)(=O)NCc3ccccc3)ccc21	-4	1.1	.	-2	-11
Cc1cc(Cl)ccc1OCC(=O)NCCCN1CCOCC1	4	1.6	-3	10	5
CCCCNc1c2c3c(cccc3n(C)c1=O)C(=O)c1ccccc1-2	-26	.	.	58*	2
Cc1cc(=O)oc2cc(OCCSCCN3CCOCC3)ccc12	5	1.3	8	32*	6
CCOC(=O)N1CCC(NC(=O)C2CCN(S(=O)(=O)N3CCCC3)CC2)CC1	1	1.1	-16	4	-9
O=C(Nc1nccs1)C1CCN(S(=O)(=O)c2c(Cl)cccc2Cl)CC1	-13	1	.	9	2
Cc1cc(C)c(NC(=O)CSc2nc3c(c(=O)n2C)SC(C)C3)c(C)c1 (centres undefined)	0	1	5	31*	-2
CCOC(=O)C1=C(O)/C(=C\c2ccc(CNC(=O)C(=O)Nc3ccc(C)c(C)c3)o2)N=C1C	0	1.3	.	11	1
O=C(NNC(=O)c1ccc([N+](=O)[O-])o1)c1ccccc1	100*	1.1	.	-2	2
CSC(=NC#N)N1CCN(c2cccc(Cl)c2)CC1	8	0.9	.	8	0
Cc1nn(-c2ccccc2)c2c1/C(=N/O)CC(C)(C)C2	0	1	26	6	2
Cc1ccc(NS(=O)(=O)c2ccc(NC(=O)[C@@H]3CCCC[C@@H]3C(=O)O)cc2)c(C)c1	8	1.1	.	14	-3
CCOC(=O)C1CCN(S(=O)(=O)c2cccc(-c3cn4cccc(C)c4n3)c2)CC1	2	1.4	8	15	3
Cc1onc(COc2ccccc2O)c1Br	6	0.8	0	2	3
N#Cc1c(NC(=O)c2ccncc2)sc2c1CCC2	-6	1.1	9	31*	2
N#CC(c1cccc(Cl)c1)c1ccc2c(C(F)(F)F)cc(C(F)(F)F)nc2n1 (centres undefined)	0	1	.	102*	99*
CCN(CC(=O)Nc1ccc(N2CCOCC2)cc1)Cc1nc2ccccc2c(=O)[nH]1	2	2.1*	.	-16	9
CC1CCCCC1NC(=O)COC(=O)c1ccccc1NC(=O)c1ccco1 (centres undefined)	-2	1	.	7	2
CCOC(=O)c1ccccc1NS(=O)(=O)c1ccccc1	5	0.9	33	37*	-3
O=C(Nc1nc(=S)ss1)c1ccc(Cl)cc1Cl	44	1.1	.	20	-1
CCCCCNC(=O)c1c(N)n(/N=C/c2ccco2)c2nc3ccccc3nc12	.	.	2	.	.
COc1cc(S(=O)(=O)NC2CCCCC2C)ccc1Cl (centres undefined)	7	0.8	51	49*	-3
